For one series, the system named is D2^high. The following applies: cited from earlier work.
The target in series [1] is dopamine D2 receptor (Rattus norvegicus, UniProt P61169). Put plainly: in vitro autoradiography on rat brain sections. The format is binding. The following applies: transaxial and coronal/transversal sections; excess competitor.
Series [2] has as its system dopamine D2 receptor. The following applies: co-incubation with guanylylimidodiphosphate; cited from earlier work.
Series [3] in a line: biodistribution of [3H]MCL-536 in peripheral organs. The format is in vivo, Sprague–Dawley rats.
A short description of series [4]: biodistribution of [3H]MCL-536 in the rat brain. The format is in vivo, Sprague–Dawley rats. The following applies: for uptake in striatum, % injected dose per gram wet tissue: 15 min after tail vein injection.
Series [5] can be described thus: human liver microsome stability assay. The format is in vitro ADME. As to conditions: 1 h (60 min), 37 °C, NADPH 1 mM, pooled human liver microsomes. The method, boiled down:
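Test compound (from a 100× stock) preincubated 5 min at 37 °C with pooled human liver microsomes in 100 mM phosphate buffer pH 7.4. NADPH (1 mM final) started the reaction, run 30 or 60 min at 37 °C and quenched with cold acetonitrile. Supernatant analysed by C18 HPLC (UV 265 nm), with remaining parent expressed relative to the 0 min sample. Dextromethorphan was the positive control; negative controls were heat-inactivated microsomes and no NADPH. Triplicate.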

The subject of series [6] is other receptors of the D2 receptor family; other receptors found in the brain. As to conditions: cited from earlier work.

“Also recorded” adds a separate entry of the source. Counter-ions that a name gives are not always drawn.

Chain of dopamine D2 receptor (Rattus norvegicus, UniProt P61169) (P61169 whole entry): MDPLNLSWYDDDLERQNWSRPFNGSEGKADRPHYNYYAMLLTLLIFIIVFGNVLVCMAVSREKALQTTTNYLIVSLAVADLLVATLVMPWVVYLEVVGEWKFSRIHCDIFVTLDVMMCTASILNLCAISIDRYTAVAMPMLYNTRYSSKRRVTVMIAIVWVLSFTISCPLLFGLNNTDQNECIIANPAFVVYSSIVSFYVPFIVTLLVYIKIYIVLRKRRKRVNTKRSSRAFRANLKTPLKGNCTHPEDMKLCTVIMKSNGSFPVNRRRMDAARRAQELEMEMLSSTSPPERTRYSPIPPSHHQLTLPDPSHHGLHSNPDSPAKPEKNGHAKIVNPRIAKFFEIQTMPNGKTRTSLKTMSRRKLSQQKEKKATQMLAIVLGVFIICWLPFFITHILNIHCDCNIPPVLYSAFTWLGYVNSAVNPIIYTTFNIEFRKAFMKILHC

As to `C[C@H](N)Cc1ccccc1` [Amphetamine, d-amphetamine sulfate], the “increase in D2high, measured in the striatum in vivo” value in the series on D2^high (in vivo) was ~2.36 fold. Besides, the “elevation of D2high in vitro in the same tissue” value in the series with D2^high (striatum, in vitro) is on record as 2.44 fold.

On to `CCN1CCCC1CNC(=O)c1cc(S(N)(=O)=O)ccc1OC` (stereo not shown) [sulpiride], for which the “effect on binding of [3H]MCL-536 on brain sections (summary statements)” value (shortened to “effect on binding”) on dopamine D2 receptor [1] is on record as “completely abolished”.

As to `CCCN1CCc2cccc3c2[C@H]1Cc1ccc(O)c(O)c1-3` [NPA, (R)-(−)-N-n-propylnorapomorphine], the “effect on binding” value on dopamine D2 receptor [1] is recorded as “abolished”.

As to `Nc1nc2c(ncn2[C@@H]2O[C@H](COP(=O)(O)OP(=O)(O)NP(=O)(O)O)[C@@H](O)[C@H]2O)c(=O)[nH]1` [Gpp(NH)p, guanylylimidodiphosphate], in the series on dopamine D2 receptor [2], the “binding of [3H]MCL-536 to D2high on co-incubation” value is on record as “abolished binding to D2^high”. Also, on dopamine D2 receptor [1], the “effect on binding” value was “abolished binding”.

As for `CCN1CCC[C@H]1CNC(=O)c1c(O)c(Cl)cc(Cl)c1OC` [raclopride], on dopamine D2 receptor [1], the “effect on binding” value is “completely abolished”.

Regarding `[3H]C(C)C([3H])N1CCc2cc(OCCCF)cc3c2[C@H]1Cc1cccc(O)c1-3` (stereo partly shown) [[^3H]MCL-536], the “time of maximum %ID/g in peripheral tissues” value in series [3] (all peripheral tissues) was 15 min. Further, the “reduction of levels in fatty tissue” value in series [3] (at 60 min) is “about 2/3”. In addition, the “decline of %ID/g in the kidneys” value in series [3] (by 60 min, both sexes) is “about 60%”. Also, the “brain uptake values 4 h after injection” value in series [4] (4 h after injection) was “almost baseline”. Further, the “uptake in striatum, % injected dose per gram wet tissue” value stood at 0.42 %ID/g in series [4] (female rats) and 0.28 %ID/g in series [4] (male rats). Further, the “course of %ID/g in the striatum” value in series [4] (females, 60 min postinjection) was “stable”. Moreover, the “baseline binding in cerebellum” value in series [4] (male and female rats) was ≤ 0.1 %ID/g. Further, in series [4] (males, 60 min postinjection), the “decline of %ID/g in the striatum” value is given as “about 25%”.

Take `[3H]C(C)C([3H])N1CCc2cc(OCCCF)cc3c2[C@H]1Cc1cccc(O)c1-3` (stereo partly shown) [MCL-536]: in series [5], the “compound remaining intact after incubation with human liver microsomes” value is on record as “about 75%”. In series [6], the “affinity for other receptors found in the brain / other receptors tested” value is reported as “little to no affinity” and the “affinity for other receptors of the D2 receptor family” value is “but not for the other receptors of the D2 subfamily; also recorded: but not to other receptors of the D2 receptor family”.

(Values after PMC8426090 (ACS chemical neuroscience, 2021).)
